According to ChEMBL document CHEMBL3856259, “Evaluation of canthinone alkaloids as cerebral protective agents” (Bioorg Med Chem Lett, 2016):
Activity calls are given as the source filed them. No cut-off for these calls is given here.

What was measured:
[1] = system: Meriones unguiculatus; experiment: Cerebral protective activity in anesthetized cerebral ischemia-induced Mongolian gerbil hippocampus assessed as protective values on density of surviving neurons in CA1 subfields of hippocampus at 100 mg/kg, po pretreated for 30 mins followed by bilateral ligation-induced ischemia for 5 mins measured on day 1 post 3 days ischemia induction by hematoxylin and eosin staining based microscopic analysis relative to control; type: functional
[2] = system: Meriones unguiculatus; experiment: Cerebral protective activity in cerebral ischemia-induced Mongolian gerbil assessed as passive avoidance test value at 100 mg/kg, po pretreated for 30 mins followed by bilateral ligation-induced ischemia for 5 mins measured on day 1 post 3 days ischemia induction relative to control; type: functional
[3] = Toxicity in Mongolian gerbil assessed as effect on body temperature at 30 to 100 mg/kg, po; type: organism-based, Meriones unguiculatus; details: in vivo
[4] = system: Meriones unguiculatus; experiment: Cerebral protective activity against kainic acid-induced neuronal necrosis in po dosed Mongolian gerbil administered after kainic acid injection; type: functional, organism-based
How it was run: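 Male Mongolian gerbils (n = 10), fasted overnight, given atropine (5.0 µg/animal) and pentobarbital anesthesia (40 mg/kg ip). Kainic acid in saline at pH 7.4 (0.2 µL of 1.0 µg/µL) infused stereotaxically into right hippocampal CA3 over 4.0 min. Drug dosed orally after the lesion. Perfusion-fixed 4 days later. Surviving CA1 neuron density (/mm) scored. Mean ± SEM.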

[5] = system: Meriones unguiculatus; experiment: Cerebral protective activity in cerebral ischemia-induced Mongolian gerbil assessed as reduction in neuronal cell death at 30 mg/kg, po administered at 3hrs after cerebral ischemia induction; type: functional, organism-based
How it was run: (§1)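 Gerbils (n = 10) subjected to bilateral carotid ligation ischemia, then given 30 mg/kg orally at 3 h or at 3 h and 6 h after ischemia. Brains perfusion-fixed in 10% neutral formalin and paraffin-embedded. 5-µm coronal sections stained with H&E. Surviving CA1 hippocampal neurons counted (/mm). Mean ± SEM, Student's t-test.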

[6] = Toxicity in Mongolian gerbil assessed as reduction in heart rate at 30 to 100 mg/kg, po; type: organism-based, Meriones unguiculatus; details: in vivo
How it was run: (§2)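 Heart rate and mean systolic blood pressure recorded in gerbils after oral doses of 30 and 100 mg/kg.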

[7] = Toxicity in Mongolian gerbil assessed as reduction in systolic blood pressure at 30 to 100 mg/kg, po; type: organism-based, Meriones unguiculatus; details: in vivo; how it was run: as §2
[8] = Toxicity in Mongolian gerbil assessed as locomotion-reducing effect at 30 to 100 mg/kg, po; type: organism-based, Meriones unguiculatus; details: in vivo
[9] = system: Meriones unguiculatus; experiment: Cerebral protective activity against ischemia in Mongolian gerbil assessed as reduction in 45Ca2+ accumulation in brain at 30 mg/kg, po administered after cerebral ischemia induction for 15 mins in presence of 45CaCl2 by autoradiographic analysis
[10] = system: Meriones unguiculatus; experiment: Cerebral protective activity in cerebral ischemia-induced Mongolian gerbil assessed as reduction in neuronal cell death in CA1 subfields of hippocampus at 30 mg/kg, po administered twice at 3 and 6 hrs after cerebral ischemia induction; type: functional, organism-based; how it was run: as §1

Compound | Activity [1] | Activity [2] | other results
Cn1ccc2c3n(c(=O)c(=O)cc1-3)c1ccccc21 | 84.6% | >80% | 
[O-][n+]1ccc2c(c1)[nH]c1ccccc12 | 13.8% | <=40% | 
COc1c(O)c(=O)n2c3ccccc3c3ccnc1c32 | 13.9% | <=40% | 
COc1c(O)c(=O)n2c3ccccc3c3cc(O)nc1c32 | 26.2% | <=40% | 
COc1ccc2c3ccn(C)c4cc(=O)c(=O)n(c3-4)c2c1 | 53.8% | >=40 - 60% | 
Cn1c(=O)cc2c3ccccc3n3c(=O)ccc1c23 | 10.6% | <=40% | 
COc1c2n(C)ccc3c-2n(c(=O)c1=O)c1c(Br)cc(Br)cc31 | -8.1% | <=40% | 
COc1c(OC)c2nccc3c4ccccc4n(c1=O)c23 [4,5-DIMETHOXYCANTHIN-6-ONE] | 20.8% | <=40% | 
COc1c(OC)c2nc(O)cc3c4ccccc4n(c1=O)c23 | 2.8% | <=40% | 
COc1c(OC)c2c3c(cc(=O)n2C)c2ccccc2n3c1=O | 24.3% | <=40% | 
CCc1c2n(C)ccc3c-2n(c(=O)c1=O)c1ccccc31 | 26.3% | <=40% | 
CCn1ccc2c3n(c(=O)c(=O)cc1-3)c1ccccc21 | 92.3% | <=40% | 
Cn1ccc2c3n(c(=O)c(=O)cc1-3)c1c(Br)cc(Br)cc21 | 3% | <=40% | 
COc1c2n(C)ccc3c-2n(c(=O)c1=O)c1ccc(Br)cc31 | -0.8% | <=40% | 
C[C@@H]1N[C@H](C(=O)O)Cc2c1[nH]c1ccccc21 | -13.6% | <=40% | 
COc1c2n(C)ccc3c-2n(c(=O)c1=O)c1ccccc31 | 73.1% | >80% | Activity [3]: Non-Toxic; Activity [4]: Active; Activity [5]: Active; Activity [6]: Non-Toxic; Activity [7]: Non-Toxic; Activity [8]: Non-Toxic; Activity [9]: Active; Activity [10]: Active
CC[C@@H]1N[C@H](C(=O)O)Cc2c1[nH]c1ccccc21 | 10.9% | <=40% | 
COC(=O)c1nccc2c1[nH]c1ccccc12 | 30.1% | <=40% | 
COC(=O)[C@@H]1Cc2c([nH]c3ccccc23)[C@H](C)N1 | 18.6% | <=40% | 
CCn1ccc2c3n(c(=O)c(=O)c(OC)c1-3)c1ccccc21 | 46.2% | <=40% | 
Cn1ccc2c3n(c(=O)c(=O)cc1-3)c1ccc(Br)cc21 | 27.3% | <=40% | 
Cc1c2[nH]c3ccccc3c2cc[n+]1[O-] | 14.2% | <=40% | 
